Columns and labels:
[1] = read-out: KD of haem binding; cited from earlier work
[2] = test system: iron uptake genes (hmuP) and rirA in S. meliloti; assay: qRT-PCR of iron-related genes; format: cell-based, Sinorhizobium meliloti
Procedure, shortened: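 Cells are grown in LB to OD600 0.2, pelleted and resuspended for 1 h in minimal medium with or without FeSO₄, then exposed to peptide for 30 min. Transcript levels are measured by qRT-PCR and expressed as starting quantities normalised to the reference gene SMc00128.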

[3] = test system: Porphyromonas gingivalis 2561; assay: Cell viability assay, P. gingivalis; format: cell-based
[4] = test system: S. meliloti bacteroids isolated from M. truncatula nodules; assay: 55Fe uptake by isolated bacteroids; format: cell-based, Sinorhizobium meliloti; settings: bacteroids from nodules of plants inoculated with wild type S. meliloti, NCR247 treated
[5] = test system: S. meliloti; assay: Growth curve in minimal medium; format: cell-based, Sinorhizobium meliloti; settings: 2 μM NCR247, OD 600 nm, 30° C
Procedure, shortened: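 Strain RM1021 or its mutants are first grown in LBMC (LB with 2.5 mM CaCl₂ and 2.5 mM MgSO₄, 200 μg/ml streptomycin, 30°C). Overnight cultures are washed and subcultured 1:100 into minimal medium, either iron-free or with the stated iron, Mn or Zn supplement. Cultures shake continuously at 150 rpm and 30°C in a plate reader, with OD600 read every 60 min.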

[6] = test system: S. meliloti; assay: ICP-MS total iron content of cells; format: cell-based, Sinorhizobium meliloti; settings: 2 μM NCR247, ICP-MS, normalized to protein
Procedure, shortened: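 Equal numbers of cells are pelleted for ICP-MS metal analysis. Protein is measured from the same number of cells, and metal content is normalised to protein.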

[7] = test system: Cytochrome c; assay: UV-Vis test of haem sequestration from Cytochrome c; format: binding; settings: excess NCR247 added to Cytochrome c, UV-Vis spectrum
[8] = test system: S. meliloti; assay: Radioactive 55Fe uptake assay; format: cell-based, Sinorhizobium meliloti
Procedure, shortened: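 Cells are grown in LB to OD600 0.2, pelleted and held 1 h in minimal medium with 5 μM FeSO₄. Then 2 μM peptide and 100 μM sodium ascorbate are added for 30 min. At time 0, 1 μM ⁵⁵FeCl₃ with ascorbate is added. Timed 1 ml samples are quenched in ice-cold buffer (0.1 M Tris, 1 mM ascorbate, 100 μM FeSO₄, pH 6.0) and vacuum-filtered on 0.45 μm filters. Filters are scintillation-counted, and counts are normalised to protein.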

[9] = test system: Aβ (1-42)-haem complex; assay: Peroxidase assay; format: biochemical, human; settings: equimolar addition of NCR247, TMB substrate, 370 nm and 652 nm
Procedure, shortened: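 Haem complex, with or without equimolar peptide, is added to TMB substrate solution (TMB:peroxide 1:1) in 96-well plates. Reaction progress is followed in a plate reader by absorbance at 370 and 652 nm. Values are the mean of three independent replicates ± s.d.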

[10] = UV-Vis spectroscopy of haem binding to synthesized peptide; settings: haem reduced by excess sodium dithionite, anaerobic chamber
Procedure, shortened: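 Hemin is dissolved in 0.1 M NaOH and used within 30 min. Its stock concentration is set by pyridine hemochrome absorbance at 557 nm (ε 34.7 mM⁻¹ cm⁻¹). Peptide and haem are mixed in water (pH 7.4) in 96-well plates. After shaking at 100 rpm for 15 s, spectra are recorded from 300 to 700 nm in 5 nm steps on a plate reader.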

Substance	Kd [1]	rirA transcription ([2]; wild type S. meliloti, 2 μM NCR247 for 30 mins)	transcript levels of iron uptake genes ([2]; wild type S. meliloti, iron-replete medium, NCR247 treatment 30 mins)	expression of hmuP in ΔbacA strain ([2]; ΔbacA S. meliloti, 2 μM NCR247 for 30 mins)	growth / viable cell number of Porphyromonas gingivalis [3]	uptake of Fe55 by bacteroids compared with untreated [4]	growth rate of S. meliloti [5]	total iron content of the cells [6]	sequestration of cytochrome haem [7]	import of 55Fe ([8]; wild type S. meliloti, medium with sufficient iron (5 μM FeSO4), 2 μM NCR247, mean of three biological replicates)	uptake of 55Fe in irr deletion mutant compared to wild type ([8]; Δirr S. meliloti, NCR247 treated)	peroxidase activity of Aβ (1-42)-haem complex [9]	binding of Fe(II) ferrous haem [10]
Aβ(1-42): human Aβ(1-42) amyloid peptide [reference compound]	0.14 µM	–	–	–	–	–	–	–	–	–	–	–	–
RNGCIVDPRCPYQQCRRPLYCRRR [NCR247]	–	reduced	increase in transcript levels of iron uptake genes	very little change in expression of hmuP	can prevent the growth	increase uptake of Fe^55	reduction in growth rate	elevated total iron content	cannot sequester cytochrome haem	markedly increased	diminished	quenches its peroxidase activity	binds
serum albumin	40 µM	–	–	–	–	–	–	–	–	–	–	–	–
